In brackets after ≈: the same amount, converted by molar mass.
Experiments:
Type in all cases: functional
[1] = system: Veillonella; experiment: Antimicrobial activity against Veillonella spp. under anaerobic conditions after 44 hrs by CLSI-M11-47 protocol based agar dilution method
How it was run: (§1)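 Clinical isolates were stored at −70°C in 20% skim milk and identified phenotypically or by partial 16S rRNA sequencing. Each strain was subcultured twice from frozen stock. Cell paste from 48-h cultures was suspended in brucella broth to a 0.5 McFarland standard. About 10^5 CFU per spot were applied by Steers replicator to agar dilution plates prepared on the day of testing. Plates were incubated 44 h at 37°C in an anaerobic chamber. MIC was taken as the lowest concentration giving complete inhibition or marked reduction of growth versus the drug-free control.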

[2] = system: Peptostreptococcus stomatis; experiment: Antimicrobial activity against Peptostreptococcus stomatis under anaerobic conditions after 44 hrs by CLSI-M11-47 protocol based agar dilution method; how it was run: as §1
[3] = system: Clostridium symbiosum; experiment: Antimicrobial activity against Clostridium symbiosum under anaerobic conditions after 44 hrs by CLSI-M11-47 protocol based agar dilution method
How it was run: (§2)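 Reference agar dilution per CLSI M11-A7 with plates made on test day. Clinical isolates were stored at −70°C in 20% skim milk, subcultured twice, and 48-h cell paste was suspended in brucella broth to 0.5 McFarland. About 10^5 CFU/spot was applied with a Steers replicator. Plates were incubated 44 h at 37°C anaerobically. MIC was the lowest concentration giving complete inhibition or marked growth reduction versus the drug-free control.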

[4] = system: Thomasclavelia ramosa; experiment: Antimicrobial activity against Clostridium ramosum under anaerobic conditions after 44 hrs by CLSI-M11-47 protocol based agar dilution method; how it was run: as §2
[5] = system: Prevotella denticola; experiment: Antimicrobial activity against Prevotella denticola under anaerobic conditions after 44 hrs by CLSI-M11-47 protocol based agar dilution method; how it was run: as §1
[6] = system: Prevotella bivia; experiment: Antimicrobial activity against Prevotella bivia under anaerobic conditions after 44 hrs by CLSI-M11-47 protocol based agar dilution method; how it was run: as §1
[7] = system: Lacticaseibacillus casei; experiment: Antimicrobial activity against Lactobacillus casei under anaerobic conditions after 44 hrs by CLSI-M11-47 protocol based agar dilution method; how it was run: as §1
[8] = system: Schaalia odontolytica; experiment: Antimicrobial activity against Actinomyces odontolyticus under anaerobic conditions after 44 hrs by CLSI-M11-47 protocol based agar dilution method; how it was run: as §2
[9] = system: Clostridium perfringens; experiment: Antimicrobial activity against Clostridium perfringens under anaerobic conditions after 44 hrs by CLSI-M11-47 protocol based agar dilution method
[10] = system: Peptostreptococcus anaerobius; experiment: Antimicrobial activity against Peptostreptococcus anaerobius under anaerobic conditions after 44 hrs by CLSI-M11-47 protocol based agar dilution method; how it was run: as §1
[11] = system: Peptoniphilus harei; experiment: Antimicrobial activity against Peptoniphilus harei under anaerobic conditions after 44 hrs by CLSI-M11-47 protocol based agar dilution method; how it was run: as §1
[12] = system: Eubacterium saburreum; experiment: Antimicrobial activity against Eubacterium saburreum under anaerobic conditions after 44 hrs by CLSI-M11-47 protocol based agar dilution method; conditions: Lachnoanaerobaculum saburreum; how it was run: as §2
[13] = system: [Clostridium] innocuum; experiment: Antimicrobial activity against Clostridium […] under anaerobic conditions after 44 hrs by CLSI-M11-47 protocol based agar dilution method; how it was run: as §2
[14] = system: Eubacterium cylindroides; experiment: Antimicrobial activity against Eubacterium cylindroides under anaerobic conditions after 44 hrs by CLSI-M11-47 protocol based agar dilution method; conditions: Faecalitalea cylindroides; how it was run: as §2
[15] = system: Solobacterium moorei; experiment: Antimicrobial activity against Solobacterium moorei under anaerobic conditions after 44 hrs by CLSI-M11-47 protocol based agar dilution method; how it was run: as §1
[16] = system: Anaerococcus prevotii; experiment: Antimicrobial activity against Anaerococcus prevotii under anaerobic conditions after 44 hrs by CLSI-M11-47 protocol based agar dilution method; how it was run: as §2
[17] = system: Fusobacterium nucleatum; experiment: Antimicrobial activity against Fusobacterium nucleatum under anaerobic conditions after 44 hrs by CLSI-M11-47 protocol based agar dilution method; how it was run: as §1
[18] = system: Fusobacterium varium; experiment: Antimicrobial activity against Fusobacterium varium under anaerobic conditions after 44 hrs by CLSI-M11-47 protocol based agar dilution method; how it was run: as §1
[19] = system: Lacrimispora sphenoides; experiment: Antimicrobial activity against Clostridium sphenoides under anaerobic conditions after 44 hrs by CLSI-M11-47 protocol based agar dilution method; how it was run: as §2
[20] = system: Peptoniphilus lacrimalis; experiment: Antimicrobial activity against Peptoniphilus lacrimalis under anaerobic conditions after 44 hrs by CLSI-M11-47 protocol based agar dilution method; how it was run: as §1
[21] = system: Parabacteroides distasonis; experiment: Antimicrobial activity against Bacteroides distasonis under anaerobic conditions after 44 hrs by CLSI-M11-47 protocol based agar dilution method; how it was run: as §2
[22] = system: Propionibacterium avidum; experiment: Antimicrobial activity against Propionibacterium avidum under anaerobic conditions after 44 hrs by CLSI-M11-47 protocol based agar dilution method; conditions: Cutibacterium avidum; how it was run: as §1
[23] = system: Clostridium glycolicum; experiment: Antimicrobial activity against Clostridium glycolicum under anaerobic conditions after 44 hrs by CLSI-M11-47 protocol based agar dilution method; conditions: Terrisporobacter glycolicus; how it was run: as §2
[24] = system: Anaerococcus murdochii; experiment: Antimicrobial activity against Anaerococcus murdochii under anaerobic conditions after 44 hrs by CLSI-M11-47 protocol based agar dilution method; how it was run: as §2
[25] = system: Bacteroides fragilis; experiment: Antimicrobial activity against Bacteroides fragilis spp. under anaerobic conditions after 44 hrs by CLSI-M11-47 protocol based agar dilution method; how it was run: as §2
[26] = system: Prevotella intermedia; experiment: Antimicrobial activity against Prevotella intermedia under anaerobic conditions after 44 hrs by CLSI-M11-47 protocol based agar dilution method; how it was run: as §1
[27] = system: Parvimonas micra; experiment: Antimicrobial activity against Parvimonas micra under anaerobic conditions after 44 hrs by CLSI-M11-47 protocol based agar dilution method; how it was run: as §1
[28] = system: Prevotella tannerae; experiment: Antimicrobial activity against Prevotella tannerae under anaerobic conditions after 44 hrs by CLSI-M11-47 protocol based agar dilution method; conditions: Alloprevotella tannerae; how it was run: as §1
[29] = system: Eubacterium contortum; experiment: Antimicrobial activity against Eubacterium contortum under anaerobic conditions after 44 hrs by CLSI-M11-47 protocol based agar dilution method; conditions: Faecalicatena contorta; how it was run: as §2
[30] = system: Prevotella buccae; experiment: Antimicrobial activity against Prevotella buccae under anaerobic conditions after 44 hrs by CLSI-M11-47 protocol based agar dilution method; conditions: Segatella buccae; how it was run: as §1
[31] = system: Paeniclostridium sordellii; experiment: Antimicrobial activity against Clostridium sordellii under anaerobic conditions after 44 hrs by CLSI-M11-47 protocol based agar dilution method; conditions: Paraclostridium sordellii; how it was run: as §2
[32] = system: Gemella sanguinis; experiment: Antimicrobial activity against Gemella sanguinis under anaerobic conditions after 44 hrs by CLSI-M11-47 protocol based agar dilution method; how it was run: as §1

SMILES: CCO/N=C(\C(=O)N[C@@H]1C(=O)N2C(C(=O)[O-])=C(Sc3nc(-c4cc[n+](C)cc4)cs3)CS[C@H]12)c1nsc(NP(=O)(O)O)n1 [CEFTAROLINE FOSAMIL]
- MIC50 [1]: 0.125 µg/mL (≈ 0.183 µM)
- MIC90 [1]: 0.5 µg/mL (≈ 0.73 µM)
- MIC50 [2]: 0.5 µg/mL (≈ 0.73 µM)
- MIC90 [2]: 4 µg/mL (≈ 5.84 µM)
- MIC50 [3]: 0.5 µg/mL (≈ 0.73 µM)
- MIC90 [3]: 16 µg/mL (≈ 23.4 µM)
- MIC50 [4]: 1 µg/mL (≈ 1.46 µM)
- MIC90 [4]: 1 µg/mL (≈ 1.46 µM)
- MIC50 [5]: 2 µg/mL (≈ 2.92 µM)
- MIC90 [5]: 32 µg/mL (≈ 46.7 µM)
- MIC50 [6]: 2 µg/mL (≈ 2.92 µM)
- MIC90 [6]: 64 µg/mL (≈ 93.5 µM)
- MIC50 [7]: 0.5 µg/mL (≈ 0.73 µM)
- MIC90 [7]: 1 µg/mL (≈ 1.46 µM)
- MIC50 [8]: 0.015 µg/mL (≈ 0.0219 µM)
- MIC90 [8]: 0.25 µg/mL (≈ 0.365 µM)
- MIC50 [9]: 0.125 µg/mL (≈ 0.183 µM)
- MIC90 [9]: 0.25 µg/mL (≈ 0.365 µM)
- MIC50 [10]: 0.5 µg/mL (≈ 0.73 µM)
- MIC90 [10]: 4 µg/mL (≈ 5.84 µM)
- MIC50 [11]: 0.06 µg/mL (≈ 0.0876 µM)
- MIC90 [11]: 1 µg/mL (≈ 1.46 µM)
- MIC50 [12]: 0.125 µg/mL (≈ 0.183 µM)
- MIC90 [12]: 0.25 µg/mL (≈ 0.365 µM)
- MIC50 [13]: 1 µg/mL (≈ 1.46 µM)
- MIC90 [13]: 2 µg/mL (≈ 2.92 µM)
- MIC50 [14]: 0.125 µg/mL (≈ 0.183 µM)
- MIC90 [14]: 0.25 µg/mL (≈ 0.365 µM)
- MIC50 [15]: 0.125 µg/mL (≈ 0.183 µM)
- MIC90 [15]: 0.25 µg/mL (≈ 0.365 µM)
- MIC50 [16]: 0.03 µg/mL (≈ 0.0438 µM)
- MIC90 [16]: 0.125 µg/mL (≈ 0.183 µM)
- MIC50 [17]: ≤ 0.08 µg/mL
- MIC90 [17]: 0.125 µg/mL (≈ 0.183 µM)
- MIC50 [18]: 0.25 µg/mL (≈ 0.365 µM)
- MIC90 [18]: 0.5 µg/mL (≈ 0.73 µM)
- MIC50 [19]: 0.5 µg/mL (≈ 0.73 µM)
- MIC90 [19]: 16 µg/mL (≈ 23.4 µM)
- MIC50 [20]: 0.06 µg/mL (≈ 0.0876 µM)
- MIC90 [20]: 1 µg/mL (≈ 1.46 µM)
- MIC50 [21]: 64 µg/mL (≈ 93.5 µM)
- MIC90 [21]: > 64 µg/mL
- MIC50 [22]: 0.25 µg/mL (≈ 0.365 µM)
- MIC90 [22]: 0.25 µg/mL (≈ 0.365 µM)
- MIC50 [23]: 0.5 µg/mL (≈ 0.73 µM)
- MIC90 [23]: 16 µg/mL (≈ 23.4 µM)
- MIC50 [24]: 0.06 µg/mL (≈ 0.0876 µM)
- MIC90 [24]: 1 µg/mL (≈ 1.46 µM)
- MIC50 [25]: 64 µg/mL (≈ 93.5 µM)
- MIC90 [25]: > 64 µg/mL
- MIC50 [26]: 1 µg/mL (≈ 1.46 µM)
- MIC90 [26]: 16 µg/mL (≈ 23.4 µM)
- MIC50 [27]: 0.06 µg/mL (≈ 0.0876 µM)
- MIC90 [27]: 0.25 µg/mL (≈ 0.365 µM)
- MIC50 [28]: 2 µg/mL (≈ 2.92 µM)
- MIC90 [28]: 32 µg/mL (≈ 46.7 µM)
- MIC50 [29]: 0.125 µg/mL (≈ 0.183 µM)
- MIC90 [29]: 0.25 µg/mL (≈ 0.365 µM)
- MIC50 [30]: 0.5 µg/mL (≈ 0.73 µM)
- MIC90 [30]: 64 µg/mL (≈ 93.5 µM)
- MIC50 [31]: 0.5 µg/mL (≈ 0.73 µM)
- MIC90 [31]: 16 µg/mL (≈ 23.4 µM)
- MIC50 [32]: 0.06 µg/mL (≈ 0.0876 µM)
- MIC90 [32]: 1 µg/mL (≈ 1.46 µM)
